Results on three compounds are retold here after ChEMBL document CHEMBL4765483 (J Med Chem, 2021).

In general, Ki refers to a dissociation constant, usually derived from enzyme kinetics or from competition with a known ligand. In general, inhibition refers to how much of the control response was suppressed.

For one series, the target named is T1, Adenosine receptor A2b (Homo sapiens, UniProt P29275).
T1 sequence (P29275 whole entry): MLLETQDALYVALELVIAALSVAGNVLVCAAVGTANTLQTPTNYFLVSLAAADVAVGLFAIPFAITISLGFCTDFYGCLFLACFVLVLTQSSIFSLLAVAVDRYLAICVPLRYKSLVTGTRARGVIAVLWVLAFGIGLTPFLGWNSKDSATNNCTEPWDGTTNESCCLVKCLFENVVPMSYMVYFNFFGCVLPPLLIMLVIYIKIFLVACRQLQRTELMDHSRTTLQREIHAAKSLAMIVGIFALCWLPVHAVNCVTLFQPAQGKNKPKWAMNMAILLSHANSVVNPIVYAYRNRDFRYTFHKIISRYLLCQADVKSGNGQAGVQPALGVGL
Briefly: Antagonist activity at human A2B receptor.

A short description of series [1]: Stability in human liver microsomes in NADP incubated up to 60 mins by UPLC-MS/MS analysis. It is filed as ADME, Microsome. Conditions: read-out: Stabilty. An outline of the steps:
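Human microsomes at 37 °C in 50 mM phosphate buffer pH 7.4 with 3 mM MgCl2, 1 mM NADP, 10 mM glucose-6-phosphate, 1 U/mL G6PDH. Samples at 0, 10, 20, 40, 60 min quenched into cold acetonitrile with 0.5% formic acid, centrifuged; supernatant analysed by UPLC–MS/MS on C18 column.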
A general note: Liver microsomes are vesicles of endoplasmic reticulum, rich in cytochrome P450 enzymes.

The subject of series [2] is LNCaP. Briefly: Toxicity in human LNCaP cells assessed as effect on cell growth at 10 to 100 uM by MTT assay. Type of series: cell-based. As to conditions: dose 10-100 µM. An outline of the steps: (§1)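 Prostate cancer cells cultured in RPMI 1640 with 10% FBS, penicillin and streptomycin at 37 °C, 5% CO2; tested at 10 and 100 μM by MTT assay with cisplatin as control.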
A general note: Tetrazolium dyes change colour on reduction, which living cells bring about.

Series [3] relates to PC-3. The experiment in a line: Toxicity in human PC-3 cells assessed as effect on cell growth at 10 to 100 uM by MTT assay. It is filed as cell-based. Conditions: pc-3, 100 µM, dose 10-100 µM. The method in brief: as §1
In series [4] the test system is DU-145. The experiment in a line: Toxicity in human DU-145 cells assessed as effect on cell growth at 10 to 100 uM by MTT assay. Type of series: cell-based. Conditions: du-145, 100 µM, dose 10-100 µM. The method in brief: as §1
For series [5], the system named is PC-3. Briefly: Antimigratory activity in human PC-3 cells assessed as reduction in cell migration at Ki level incubated for 72 hrs by crystal violet staining based confocal microscopy. Type of series: functional. On the set-up: scale not given: the % may be the effect or the level left. The method in brief:
(§2)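 Transwell migration, 8.0 μm pore polycarbonate membrane; 10⁵ cells seeded in serum-free medium in upper chamber, complete medium with 10% FBS below. Cells kept in RPMI 1640, 10% FBS. Migration scored after 72 h without or with treatment; migrated cells fixed in 4% paraformaldehyde, crystal violet stained, counted in five random fields; at least three chambers from three experiments.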

Series [6] relates to DU-145. The experiment in a line: Antimigratory activity in human DU-145 cells assessed as reduction in cell migration at Ki level incubated for 72 hrs by crystal violet staining based confocal microscopy. Type of series: functional. The method in brief: as §2
For series [7], the system named is LNCaP. Briefly: Antimigratory activity in human LNCaP cells assessed as reduction in cell migration at Ki level incubated for 72 hrs by crystal violet staining based confocal microscopy. Type of series: functional. An outline of the steps: as §2
Series [8] relates to PC-3. The experiment in a line: Antimetastatic activity in human PC-3 cells assessed as effect on cell shape at Ki level incubated for 72 hrs by confocal laser scanning microscopy. It is filed as functional, cell-based.
Series [9] has as its system PC-3. Briefly: Antimetastatic activity in human PC-3 cells assessed as induction of actin skeleton reorganization at Ki level incubated for 72 hrs by confocal laser scanning microscopy. It is filed as functional, cell-based.
The target in series [10] is T2, CYP3A4 (Homo sapiens, UniProt P08684). Briefly: Inhibition of CYP3A4 (unknown origin) expressed in insect cell microsomes at 1 uM in presence of BFC substrate by fluorescence based assay relative to control. Conditions: recombinant CYP3A4 expressed in insect cell microsomes, probe BFC. It is filed as ADME, Microsome. An outline of the steps: (§3)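 cDNA-expressed P450 in insect cell microsomes; cofactor mix of KH2PO4 buffer, 1.3 mM NADP, 3.3 mM MgCl2, 3.3 mM glucose-6-phosphate, 0.4 U/mL G6PDH. Preincubated 5 min at 37 °C, started with prewarmed enzyme/substrate mix, stopped at an isoform-specific time. Fluorescence read; percentage inhibition at 1 and 10 μM; mean of n = 3.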
T2 sequence (P08684 whole entry, canonical isoform): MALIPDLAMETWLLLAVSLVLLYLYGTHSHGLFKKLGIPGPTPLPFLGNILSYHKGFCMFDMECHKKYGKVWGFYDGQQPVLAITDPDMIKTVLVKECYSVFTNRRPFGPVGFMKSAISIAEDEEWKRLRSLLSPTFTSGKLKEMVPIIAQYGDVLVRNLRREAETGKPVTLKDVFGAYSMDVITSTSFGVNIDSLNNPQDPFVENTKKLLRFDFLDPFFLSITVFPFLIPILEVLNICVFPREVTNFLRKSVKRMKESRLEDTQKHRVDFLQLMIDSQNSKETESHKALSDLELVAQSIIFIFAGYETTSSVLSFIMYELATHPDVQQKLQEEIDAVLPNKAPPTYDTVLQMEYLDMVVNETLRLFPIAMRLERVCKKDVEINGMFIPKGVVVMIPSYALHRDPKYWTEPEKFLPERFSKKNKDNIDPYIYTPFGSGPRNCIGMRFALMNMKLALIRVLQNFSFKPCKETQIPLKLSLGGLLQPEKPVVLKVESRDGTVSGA

Series [11] addresses T2, CYP3A4. The experiment in a line: Inhibition of CYP3A4 (unknown origin) expressed in insect cell microsomes at 10 uM in presence of BFC substrate by fluorescence based assay relative to control. Conditions: recombinant CYP3A4 expressed in insect cell microsomes, probe BFC. It is filed as ADME, Microsome. The method in brief:
as §3

Series [12] concerns the target T2, CYP3A4. Briefly: Inhibition of CYP3A4 (unknown origin) expressed in insect cell microsomes at 1 uM in presence of DBF substrate by fluorescence based assay relative to control. Type of series: ADME, Microsome. Conditions: recombinant CYP3A4 expressed in insect cell microsomes, probe DBF. The method in brief:
as §3

Series [13] has as its target T2, CYP3A4. Briefly: Inhibition of CYP3A4 (unknown origin) expressed in insect cell microsomes at 10 uM in presence of DBF substrate by fluorescence based assay relative to control. Type of series: ADME, Microsome. As to conditions: recombinant CYP3A4 expressed in insect cell microsomes, probe DBF. The method in brief: as §3
Series [14] addresses T3, CYP2D6 (Homo sapiens, UniProt P10635). The experiment in a line: Inhibition of CYP2D6 (unknown origin) expressed in insect cell microsomes at 1 uM by fluorescence based assay relative to control. It is filed as ADME, Microsome. Conditions: recombinant CYP2D6 expressed in insect cell microsomes. An outline of the steps:
as §3

Series [15] concerns the target T3, CYP2D6. The experiment in a line: Inhibition of CYP2D6 (unknown origin) expressed in insect cell microsomes at 10 uM by fluorescence based assay relative to control. As to conditions: recombinant CYP2D6 expressed in insect cell microsomes. It is filed as ADME, Microsome. The method in brief: as §3
Series [16] deals with T4, Adenosine receptor A3 (Homo sapiens) (UniProt P0DMS8).
T4 sequence (whole entry): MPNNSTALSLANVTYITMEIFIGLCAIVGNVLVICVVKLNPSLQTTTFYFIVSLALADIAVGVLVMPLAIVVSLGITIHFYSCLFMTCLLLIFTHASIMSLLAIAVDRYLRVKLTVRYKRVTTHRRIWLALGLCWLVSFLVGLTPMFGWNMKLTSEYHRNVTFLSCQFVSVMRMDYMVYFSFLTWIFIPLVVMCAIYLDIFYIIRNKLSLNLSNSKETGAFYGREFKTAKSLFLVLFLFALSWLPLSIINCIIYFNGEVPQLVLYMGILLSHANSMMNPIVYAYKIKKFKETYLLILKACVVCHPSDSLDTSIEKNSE
Briefly: Displacement of [3H]NECA from adenosine A3 receptor expressed in human HeLa cell membranes at 1 uM incubated for 180 mins by scintillation counting method. Conditions: Cell membrane. The method in brief: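 hA3AR in HeLa membranes (3 pmol/mg protein) with 10 nM [3H]NECA (KD 8.7 nM); nonspecific binding with 100 μM R-PIA; incubated 180 min at 25 °C, washed, filtered, radioactivity counted.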

Active and inactive are the calls of the source. The calls are words filed in the database; no cut-off is given here.

T3 sequence (P10635 whole entry): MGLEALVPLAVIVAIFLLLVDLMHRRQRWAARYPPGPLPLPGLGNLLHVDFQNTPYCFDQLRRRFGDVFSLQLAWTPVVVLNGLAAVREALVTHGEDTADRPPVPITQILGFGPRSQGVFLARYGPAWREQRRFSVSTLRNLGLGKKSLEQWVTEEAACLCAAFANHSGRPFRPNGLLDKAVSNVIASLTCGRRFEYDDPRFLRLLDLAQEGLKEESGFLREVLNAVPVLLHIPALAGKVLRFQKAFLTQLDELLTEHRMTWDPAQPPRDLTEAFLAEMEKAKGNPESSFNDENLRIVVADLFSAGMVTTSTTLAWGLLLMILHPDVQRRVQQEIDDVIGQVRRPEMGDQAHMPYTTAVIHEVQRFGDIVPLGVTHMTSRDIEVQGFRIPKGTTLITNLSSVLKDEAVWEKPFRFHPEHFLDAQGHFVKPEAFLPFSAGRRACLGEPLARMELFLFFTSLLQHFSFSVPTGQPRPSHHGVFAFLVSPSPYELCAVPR

`CCCn1c(=O)[nH]c2nc(-c3cnn(Cc4cccc(C(F)(F)F)c4)c3)[nH]c2c1=O` displayed a Ki at Adenosine receptor A2b of 6 nM.
Regarding `CCOC(=O)C1=C(C)NC(=O)NC1c1ccsc1` (racemic), the remaining at 1 h in series [1] turned out to be 65%. Besides, the Activity entry with LNCaP [2] is given as “Non-Toxic”; in the series on PC-3 [3], “Non-Toxic”; in the series on DU-145 [4] it was “Non-Toxic”; with PC-3 [5], 35%. In addition, the result with DU-145 [6], in the series with LNCaP [7], in the series with PC-3 [8] and with PC-3 [9] was Active. The inhibition at 1 µM at CYP3A4 [10] is 15%; on CYP3A4 [12], 4%; on CYP2D6 [14] it was 15%. Besides, the inhibition at 10 µM at CYP3A4 [11] amounted to 44%; on CYP3A4 [13], 12%; on CYP2D6 [15], 22%.
`CC1=C(C(=O)OC(C)C)C(c2ccco2)NC(=S)N1` (racemic) yielded an inhibition in series [16] of 1%. Further, the remaining at 1 h in series [1] came out at 77%. Moreover, the Activity entry is “Non-Toxic” in the series with LNCaP [2], “Non-Toxic” in the series with PC-3 [3], “Non-Toxic” in the series with DU-145 [4] and 50% in the series on PC-3 [5]. Further, the result in the series on DU-145 [6], with LNCaP [7], in the series with PC-3 [8] and with PC-3 [9] was Active. Further, the figures for the inhibition at 1 µM on CYP3A4 [10], at CYP3A4 [12] and on CYP2D6 [14] were 1%, 3% and 15%, respectively. Further, the inhibition at 10 µM is 13% at CYP3A4 [11], 1% on CYP3A4 [13] and 12% on CYP2D6 [15].
